Legend:
Assay type in all cases: functional
[1] = test system: Trypanosoma brucei rhodesiense; assay: Antitrypanosomal activity against Trypanosoma brucei rhodesiense infected in vervet monkey assessed as change in packed cell volume at 10 mg/kg, po administered on day 14 post infection for 5 days
[2] = test system: Trypanosoma brucei rhodesiense; assay: Antitrypanosomal activity against Trypanosoma brucei rhodesiense infected in vervet monkey assessed as change in packed cell volume at 10 mg/kg, po administered on day 14 post infection for 5 days measured on day 28 post treatment
[3] = test system: Trypanosoma brucei rhodesiense; assay: Antitrypanosomal activity against Trypanosoma brucei rhodesiense infected in vervet monkey 483 assessed as time to detect CSF parasitosis at 3 mg/kg, po administered on day 7 post infection for 5 days measured after 7 to 14 days
How it was run: (§1)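 Trypanosomes and white cells in free-flowing CSF were counted by hemocytometer. Negative CSF was centrifuged and re-examined. Samples still negative were inoculated at 0.2 ml intraperitoneally into two mice each. Drug was given once daily by oral gavage: 5 days from day 7 p.i., or 10 days from day 28 p.i.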

[4] = test system: Trypanosoma brucei rhodesiense; assay: Antitrypanosomal activity against Trypanosoma brucei rhodesiense infected in vervet monkey assessed as change in packed cell volume at 10 mg/kg, po administered on day 28 post infection for 10 days measured on day 28 post treatment
How it was run: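 Three vervet monkeys were infected intravenously with T. b. rhodesiense KETRI 2537 and treated in late-stage disease. From day 28 p.i., a drug suspension was given by oral gavage once daily for 10 consecutive days. PCV was reported as % change from the mean preinfection value at day 0 p.t., day 28 p.t. and endpoint. Monitoring continued up to 180 days p.t.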

[5] = test system: Trypanosoma brucei rhodesiense; assay: Antitrypanosomal activity against Trypanosoma brucei rhodesiense infected in vervet monkey assessed as body weight change at 10 mg/kg, po administered on day 14 post infection for 5 days measured on day 28 post treatment
[6] = test system: Trypanosoma brucei rhodesiense; assay: Antitrypanosomal activity against Trypanosoma brucei rhodesiense infected in vervet monkey 485 assessed as time to detect CSF parasitosis at 1 mg/kg, po administered on day 7 post infection for 5 days measured after 7 to 14 days; how it was run: as §1

CONC(=N)c1ccc(-c2ccc(-c3ccc(C(=N)NOC)cc3)o2)cc1 [PAFURAMIDINE]
Activity [1]: -25.8% | Activity [2]: -13.5% | Time [3]: 69 days | Activity [4]: -9.1% | Activity [5]: -5.2% | Time [6]: 14 days

— ChEMBL document CHEMBL1649125, “Efficacy of the novel diamidine compound 2,5-Bis(4-amidinophenyl)- furan-bis-O-Methlylamidoxime (Pafuramidine, DB289) against Trypanosoma brucei rhodesiense infection in vervet monkeys after oral administration” (2009)
